In ChEMBL document CHEMBL5108039, “Piperazine tethered bergenin heterocyclic hybrids: design, synthesis, anticancer activity, and molecular docking studies” (RSC Med Chem, 2022) one finds IC50 data, which are given here for 26 compounds.

Bounds are passed on as bounds.

One series has as its system CAL-27. Nature of the series: Cytotoxicity against human CAL-27 cells assessed as cell growth inhibition. The format is functional, cell-based. In outline: (§1)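 Compounds were dissolved in sterile DMSO as 10 mg ml−1 stocks and tested for in vitro growth inhibition of human cancer cell lines. Doxorubicin was the standard drug and DMSO (0.01%) the vehicle control. IC50 values are reported as means.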

The nature of series [1]: Cytotoxicity against human BEAS-2B cells assessed as cell growth inhibition. It is filed as toxicity, cell-based. In outline: (§2)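 Compounds were dissolved in sterile DMSO as 10 mg ml−1 stocks and tested in vitro for cytotoxicity in a cell-line panel, with DMSO (0.01%) as vehicle control and doxorubicin as standard. Mean IC50 values were reported, and the normal lung epithelial cells were tested up to 100 μM.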

In another series the test system is A549. The series is described as follows: Cytotoxicity against human A549 cells assessed as cell growth inhibition. The format is functional, cell-based. In outline: as §2
A further series concerns HCT-15. The series is described as follows: Cytotoxicity against human HCT-15 cells assessed as cell growth inhibition. The format is functional, cell-based. Put shortly:
as §1

The test system of the next series is MCF7. The series is described as follows: Cytotoxicity against human MCF7 cells assessed as cell growth inhibition. It is filed as functional, cell-based. In outline:
as §1

In another series the test system is SCC-9. Nature of the series: Cytotoxicity against human SCC-9 cells assessed as cell growth inhibition. The format is functional, cell-based. In outline:
as §1

As for `COc1c(O)c(CN2CCN(S(=O)(=O)c3ccc(C(F)(F)F)cc3)CC2)c2c(c1O)C1O[C@H](CO)[C@@H](O)[C@H](O)C1OC2=O` (stereo partly specified), the IC50 in the series with CAL-27 was 68.6 µM; in series [1], above 100 µM; in the series on A549 it was above 100 µM; in the series on HCT-15, above 100 µM; with MCF7, above 100 µM; in the series with SCC-9, above 100 µM.

`COc1ccc(S(=O)(=O)N2CCN(Cc3c(O)c(OC)c(O)c4c3C(=O)OC3C4O[C@H](CO)[C@@H](O)[C@@H]3O)CC2)cc1` (stereo partly specified): the IC50 (in the series on CAL-27; in series [1]; with A549; in the series on HCT-15; in the series with MCF7; in the series with SCC-9) was above 100 µM throughout.

As to `COc1c(O)c(CN2CCN(CC(=O)Nc3nc4ccc(Cl)cc4s3)CC2)c2c(c1O)C1O[C@H](CO)[C@@H](O)[C@H](O)C1OC2=O` (stereo partly specified), the IC50 with CAL-27 was above 100 µM; in series [1], 44.2 µM; in the series on A549, 65.6 µM; in the series with HCT-15 it was 97.6 µM; in the series with MCF7 it was 64.1 µM; with SCC-9, 32.6 µM.

With `COc1c(O)c(CN2CCN(S(=O)(=O)c3ccc(C)cc3)CC2)c2c(c1O)C1O[C@H](CO)[C@@H](O)[C@H](O)C1OC2=O` (stereo partly specified), the half-inhibitory concentration (IC50) in the series with CAL-27 was 56.8 µM; in series [1], 51.6 µM; in the series on A549, above 100 µM; with HCT-15, above 100 µM; in the series with MCF7, above 100 µM; in the series with SCC-9, above 100 µM.

As for `COc1c(O)cc2c(c1O)C1O[C@H](CO)[C@@H](O)[C@H](O)C1OC2=O` (stereo partly specified), the IC50 (in the series with CAL-27; in series [1]; in the series with A549; in the series with HCT-15; with MCF7; in the series on SCC-9) was above 100 µM throughout.

Take `CCOc1ccc2nc(NC(=O)CN3CCN(Cc4c(O)c(OC)c(O)c5c4C(=O)OC4C5O[C@H](CO)[C@@H](O)[C@@H]4O)CC3)sc2c1` (stereo partly specified): the IC50 in the series on CAL-27 is 83.7 µM; in series [1], above 100 µM; in the series with A549, above 100 µM; in the series with HCT-15 it was above 100 µM; in the series with MCF7 it was above 100 µM; with SCC-9, above 100 µM.

Consider `COc1c(O)c(CN2CCN(S(=O)(=O)c3ccc(F)c(F)c3F)CC2)c2c(c1O)C1O[C@H](CO)[C@@H](O)[C@H](O)C1OC2=O` (stereo partly specified), for which the IC50 (in the series on CAL-27; in series [1]; in the series with A549; in the series with HCT-15; in the series with MCF7; with SCC-9) was above 100 µM throughout.

In the case of `COc1c(O)c(CN2CCN(S(=O)(=O)c3ccccc3)CC2)c2c(c1O)C1O[C@H](CO)[C@@H](O)[C@H](O)C1OC2=O` (stereo partly specified), the IC50 in the series on CAL-27 was 85.5 µM; in series [1], above 100 µM; in the series with A549, above 100 µM; in the series on HCT-15 it was above 100 µM; in the series with MCF7 it was above 100 µM; in the series with SCC-9 it was above 100 µM.

For the compound `COc1c(O)c(CN2CCN(S(=O)(=O)c3cccs3)CC2)c2c(c1O)C1O[C@H](CO)[C@@H](O)[C@H](O)C1OC2=O` (stereo partly specified), the IC50 (in the series with CAL-27; in series [1]; in the series on A549; in the series on HCT-15; in the series on MCF7; with SCC-9) was above 100 µM throughout.

In the case of `COc1c(O)c(CN2CCN(CC(=O)Nc3nc(-c4ccc(Cl)cc4)cs3)CC2)c2c(c1O)C1O[C@H](CO)[C@@H](O)[C@H](O)C1OC2=O` (stereo partly specified), the IC50 with CAL-27 is 46.6 µM; in series [1], above 100 µM; in the series on A549 it was 49.9 µM; in the series on HCT-15 it was above 100 µM; in the series on MCF7 it was 37.3 µM; in the series with SCC-9 it was above 100 µM.

`COc1ccc(S(=O)(=O)N2CCN(Cc3c(O)c(OC)c(O)c4c3C(=O)OC3C4O[C@H](CO)[C@@H](O)[C@@H]3O)CC2)cc1OC` (stereo partly specified): the IC50 (in the series on CAL-27; in series [1]; in the series with A549; in the series on HCT-15; with MCF7; in the series on SCC-9) was above 100 µM in each case.

As for `COc1ccc2nc(NC(=O)CN3CCN(Cc4c(O)c(OC)c(O)c5c4C(=O)OC4C5O[C@H](CO)[C@@H](O)[C@@H]4O)CC3)sc2c1` (stereo partly specified), the IC50 (with CAL-27; in series [1]; in the series with A549; with HCT-15; in the series with MCF7; with SCC-9) was above 100 µM each time.

Turning to `COc1c(O)c(CN2CCN(CC(=O)Nc3nc4ccc([N+](=O)[O-])cc4s3)CC2)c2c(c1O)C1O[C@H](CO)[C@@H](O)[C@H](O)C1OC2=O` (stereo partly specified), the IC50 in the series with CAL-27 is 30.5 µM; in series [1] it was 58.6 µM; in the series on A549 it was above 100 µM; in the series on HCT-15 it was 85.9 µM; with MCF7, above 100 µM; in the series on SCC-9 it was 37.6 µM.

For the compound `COc1c(O)c(CN2CCN(CC(=O)Nc3nc4c(C)cccc4s3)CC2)c2c(c1O)C1O[C@H](CO)[C@@H](O)[C@H](O)C1OC2=O` (stereo partly specified), the concentration for half-maximal inhibition (IC50) was 81.2 µM in the series on CAL-27; above 100 µM in series [1]; above 100 µM with A549; above 100 µM in the series on HCT-15; above 100 µM in the series on MCF7; above 100 µM in the series with SCC-9.

As for `COc1c(O)c(CN2CCN(S(=O)(=O)c3ccc(F)c(F)c3)CC2)c2c(c1O)C1O[C@H](CO)[C@@H](O)[C@H](O)C1OC2=O` (stereo partly specified), the IC50 (in the series on CAL-27; in series [1]; in the series with A549; with HCT-15; with MCF7; in the series with SCC-9) was above 100 µM in each case.

Consider `COc1c(O)c(CN2CCN(S(=O)(=O)c3cccc4ccccc34)CC2)c2c(c1O)C1O[C@H](CO)[C@@H](O)[C@H](O)C1OC2=O` (stereo partly specified), for which the half-inhibitory concentration (IC50) was 74 µM in the series with CAL-27; above 100 µM in series [1]; above 100 µM with A549; above 100 µM in the series on HCT-15; above 100 µM with MCF7; above 100 µM in the series on SCC-9.

`COc1c(O)c(CN2CCN(S(=O)(=O)c3ccc(Br)cc3)CC2)c2c(c1O)C1O[C@H](CO)[C@@H](O)[C@H](O)C1OC2=O` (stereo partly specified): the IC50 was above 100 µM with CAL-27; 22.4 µM in series [1]; above 100 µM with A549; above 100 µM in the series with HCT-15; above 100 µM in the series on MCF7; above 100 µM in the series on SCC-9.

In the case of `COc1c(O)c(CN2CCN(CC(=O)Nc3nc4ccc(F)cc4s3)CC2)c2c(c1O)C1O[C@H](CO)[C@@H](O)[C@H](O)C1OC2=O` (stereo partly specified), the half-inhibitory concentration (IC50) was 53 µM in the series with CAL-27; above 100 µM in series [1]; above 100 µM in the series with A549; above 100 µM in the series on HCT-15; above 100 µM with MCF7; above 100 µM in the series with SCC-9.

As to `COc1c(O)c(CN2CCN(CC(=O)Nc3nc4ccccc4s3)CC2)c2c(c1O)C1O[C@H](CO)[C@@H](O)[C@H](O)C1OC2=O` (stereo partly specified), the IC50 in the series on CAL-27 is 91.2 µM; in series [1] it was 97.3 µM; with A549, above 100 µM; in the series with HCT-15, above 100 µM; with MCF7 it was above 100 µM; in the series on SCC-9, 64.8 µM.

Regarding `COc1c(O)c(CN2CCN(S(=O)(=O)c3ccc(F)cc3Cl)CC2)c2c(c1O)C1O[C@H](CO)[C@@H](O)[C@H](O)C1OC2=O` (stereo partly specified), the half-maximal inhibitory concentration (IC50) (with CAL-27; in series [1]; in the series on A549; in the series with HCT-15; in the series on MCF7; with SCC-9) was above 100 µM throughout.

Turning to `COc1c(O)c(CN2CCN(S(=O)(=O)c3ccc(OC(F)(F)F)cc3)CC2)c2c(c1O)C1O[C@H](CO)[C@@H](O)[C@H](O)C1OC2=O` (stereo partly specified), the IC50 (with CAL-27; in series [1]; in the series on A549; in the series with HCT-15; in the series with MCF7; in the series with SCC-9) was above 100 µM in each case.

On to `COc1c(O)c(CN2CCN(CC(=O)Nc3nc(-c4cccc5ccccc45)cs3)CC2)c2c(c1O)C1O[C@H](CO)[C@@H](O)[C@H](O)C1OC2=O` (stereo partly specified), for which the IC50 in the series with CAL-27 was 57.2 µM; in series [1], 83.5 µM; with A549 it was above 100 µM; in the series on HCT-15 it was 86.2 µM; in the series on MCF7 it was above 100 µM; in the series on SCC-9 it was 65.5 µM.

Consider `COc1c(O)c(CN2CCN(CC(=O)Nc3nc(-c4ccc5ccccc5c4)cs3)CC2)c2c(c1O)C1O[C@H](CO)[C@@H](O)[C@H](O)C1OC2=O` (stereo partly specified), for which the IC50 is 42.7 µM in the series with CAL-27; above 100 µM in series [1]; 40.6 µM with A549; above 100 µM with HCT-15; 25.2 µM in the series with MCF7; above 100 µM in the series on SCC-9.

As to `COc1c(O)c(CN2CCN(S(=O)(=O)c3ccc(F)c(Cl)c3)CC2)c2c(c1O)C1O[C@H](CO)[C@@H](O)[C@H](O)C1OC2=O` (stereo partly specified), the IC50 in the series on CAL-27 is 92.9 µM; in series [1], above 100 µM; with A549, above 100 µM; in the series on HCT-15, above 100 µM; in the series on MCF7, above 100 µM; in the series on SCC-9, above 100 µM.

For the compound `COc1c(O)c(CN2CCN(CC(=O)Nc3nc4c(Cl)cccc4s3)CC2)c2c(c1O)C1O[C@H](CO)[C@@H](O)[C@H](O)C1OC2=O` (stereo partly specified), the IC50 in the series with CAL-27 worked out at 15.4 µM; in series [1] it was 21.7 µM; with A549, 22.5 µM; in the series with HCT-15 it was 30.2 µM; in the series on MCF7, 19.6 µM; in the series with SCC-9, 17.4 µM.

On to `COc1c(O)c(CN2CCN(S(=O)(=O)c3ccc([N+](=O)[O-])cc3)CC2)c2c(c1O)C1O[C@H](CO)[C@@H](O)[C@H](O)C1OC2=O` (stereo partly specified), for which the concentration for half-maximal inhibition (IC50) in the series on CAL-27 is 91.6 µM; in series [1], above 100 µM; in the series with A549, above 100 µM; with HCT-15, above 100 µM; in the series with MCF7, above 100 µM; in the series with SCC-9, above 100 µM.

As usually defined, the IC50 is the point on the concentration scale where inhibition reaches its midpoint.
